The record followed here is ChEMBL document CHEMBL5230171, “Expanding the structure-activity relationships of alkynyl diphenylurea scaffold as promising antibacterial agents” (RSC Med Chem, 2023).

Activity calls are given as the source filed them. The calls are words filed in the database; no cut-off is given here.

Series [1] deals with Staphylococcus aureus. The series is described as follows: Antibacterial activity against vancomycin resistant Staphylococcus aureus 9 assessed as inhibition of bacterial growth at 0.5 ug/ml incubated for 18 to 20 hrs by CLSI protocol based broth microdilution method. It counts as functional, organism-based. The following applies: dose 0.5 µg/ml, time 18-20 hrs.
Series [2] has as its system Staphylococcus aureus. Briefly: Antibacterial activity against methicillin resistant Staphylococcus aureus 384 assessed as inhibition of bacterial growth at 0.5 ug/ml incubated for 18 to 20 hrs by CLSI protocol based broth microdilution method. The following applies: dose 0.5 µg/ml, time 18-20 hrs. It counts as functional, organism-based.
Series [3] in a line: Cytotoxicity against African green monkey Vero cells assessed as tolerance by measuring cell viability upto 128 ug/ml incubated for 24 hrs by MTS assay relative to control. The following applies: chlorocebus sabaeus, up to 128 µg/mL, read-out: Activity. It counts as toxicity, cell-based. In a few lines:
(§1)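 Vero or HaCaT cells were exposed to 32, 64 and 128 μg mL−1 compound in triplicate for 24 h at 37 °C, 5% CO2, with a DMSO control. MTS was then added for 4 h and OD490 read. Analysis used two-way ANOVA with Dunnett's post hoc test (p < 0.05).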

The nature of series [4]: Cytotoxicity against human HaCaT cells assessed as tolerance by measuring cell viability at 64 ug/ml incubated for 24 hrs by MTS assay relative to control. It counts as toxicity, cell-based. The following applies: at 64 µg/mL, read-out: Activity. In short, it runs like this:
as §1

Series [5] has as its system Staphylococcus aureus. Briefly: Antibacterial activity against methicillin resistant Staphylococcus aureus 119 assessed as inhibition of bacterial growth at 0.5 ug/ml incubated for 18 to 20 hrs by CLSI protocol based broth microdilution method. It counts as functional, organism-based. The following applies: dose 0.5 µg/ml, time 18-20 hrs.
In series [6] the test system is Staphylococcus aureus. The series is described as follows: Antibacterial activity against vancomycin resistant Staphylococcus aureus 10 assessed as inhibition of bacterial growth at 0.5 ug/ml incubated for 18 to 20 hrs by CLSI protocol based broth microdilution method. It counts as functional, organism-based. The following applies: dose 0.5 µg/ml, time 18-20 hrs.

The subject of series [7] is Staphylococcus aureus. The series is described as follows: Antibacterial activity against methicillin sensitive Staphylococcus aureus 6538 assessed as inhibition of bacterial growth at 0.5 ug/ml incubated for 18 to 20 hrs by CLSI protocol based broth microdilution method. The following applies: dose 0.5 µg/ml, time 18-20 hrs. It counts as functional, organism-based. In a few lines: (§2)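 Staphylococcal and E. coli strains were diluted from a 0.5 McFarland suspension in cation-adjusted Mueller Hinton broth to ~5 × 10^5 CFU mL−1. They were incubated with serial dilutions of test agent in broth microdilution, and the MIC was recorded.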

Series [8] has as its system Staphylococcus aureus. The series is described as follows: Antibacterial activity against methicillin resistant Staphylococcus aureus 386 assessed as inhibition of bacterial growth at 0.5 ug/ml incubated for 18 to 20 hrs by CLSI protocol based broth microdilution method. It counts as functional, organism-based. The following applies: dose 0.5 µg/ml, time 18-20 hrs.
Series [9] has as its system Staphylococcus aureus. The series is described as follows: Antibacterial activity against methicillin resistant Staphylococcus aureus 123 assessed as inhibition of bacterial growth at 0.5 ug/ml incubated for 18 to 20 hrs by CLSI protocol based broth microdilution method. It counts as functional, organism-based. The following applies: dose 0.5 µg/ml, time 18-20 hrs.
In series [10] the test system is Staphylococcus aureus. Briefly: Antibacterial activity against vancomycin resistant Staphylococcus aureus 12 assessed as inhibition of bacterial growth at 0.5 ug/ml incubated for 18 to 20 hrs by CLSI protocol based broth microdilution method. It counts as functional, organism-based. The following applies: dose 0.5 µg/ml, time 18-20 hrs.
Series [11] deals with Staphylococcus aureus. The series is described as follows: Antibacterial activity against methicillin sensitive Staphylococcus aureus 107 assessed as inhibition of bacterial growth at 0.5 ug/ml incubated for 18 to 20 hrs by CLSI protocol based broth microdilution method. It counts as functional, organism-based. The following applies: dose 0.5 µg/ml, time 18-20 hrs. In a few lines: as §2

For series [12], the system named is Staphylococcus aureus. Briefly: Antibacterial activity against methicillin resistant Staphylococcus aureus 385 assessed as inhibition of bacterial growth at 0.5 ug/ml incubated for 18 to 20 hrs by CLSI protocol based broth microdilution method. It counts as functional, organism-based. The following applies: dose 0.5 µg/ml, time 18-20 hrs.
The test system of series [13] is Staphylococcus aureus. The series is described as follows: Antibacterial activity against methicillin resistant Staphylococcus aureus NRS384 USA300 infected in Balb/c mouse model of skin infection assessed as healing administered topically twice daily for three consecutive days from day 4 to 6 and measured 24 hrs post last dose. It counts as functional, organism-based. The following applies: route top, time 4.0 day. In short, it runs like this:
(§3)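 Mice were anesthetized with 2,2,2-tribromoethanol and injected subcutaneously with 100 μL containing 2 × 10^9 CFU MRSA USA300 in 0.5% HPMC in saline. Topical treatment used a petroleum jelly vehicle, with a fusidic acid positive control. Lesions were photographed 24 h after the last dose. A ~1.5 cm2 skin patch (homogenized in 1 mL saline) and the spleen (in 0.5 mL) were serially diluted and plated on MSA at 37 °C overnight for CFU.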

Series [14] deals with Staphylococcus aureus. The series is described as follows: Antibacterial activity against methicillin resistant Staphylococcus aureus NRS384 USA300 infected in Balb/c mouse model of skin infection assessed as reduction in inflammation administered topically twice daily for three consecutive days from day 4 to 6 and measured 24 hrs post last dose. It counts as functional, organism-based. The following applies: route top, time 4.0 day. In a few lines: as §3

In series [15] the test system is Staphylococcus aureus. Briefly: Antibacterial activity against methicillin resistant Staphylococcus aureus NRS384 USA300 infected in Balb/c mouse model of skin infection assessed as reduction in bacterial burden in skin lesions administered topically twice daily for three consecutive days from day 4 to 6 and measured 24 hrs post last dose. It counts as functional. The following applies: route top; time 4 day. In short, it runs like this: as §3

A further series concerns Vero. The series is described as follows: Cytotoxicity against African green monkey Vero cells assessed as reduction in cell viability at 64 ug/ml incubated for 24 hrs by MTS assay. It counts as toxicity, cell-based. The following applies: chlorocebus sabaeus, dose 64 µg/ml. In a few lines: as §1
The nature of series [16]: Cytotoxicity against human HaCaT cells assessed as tolerance by measuring cell viability upto 128 ug/ml incubated for 24 hrs by MTS assay relative to control. It counts as toxicity, cell-based. The following applies: up to 128 µg/mL, read-out: Activity. In a few lines: as §1

On to `C/C(=N\NC(=N)N)c1ccc(NC(=O)Nc2ccc(C#CC3(N)CCCCC3)cc2)cc1`, for which the result in the series with Staphylococcus aureus [1], with Staphylococcus aureus [2], in the series on Staphylococcus aureus [5], in the series on Staphylococcus aureus [6], in the series on Staphylococcus aureus [7] and in the series on Staphylococcus aureus [8] was Active. Besides, the result in the series on Staphylococcus aureus [9], with Staphylococcus aureus [10], in the series with Staphylococcus aureus [11] and in the series with Staphylococcus aureus [12] was Active. In addition, the viability at 24 h in [3] was 100%. In addition, the viability at 24 h, 64 ug/ml in series [4] worked out at 100%.
With `CC(=O)O[C@H]1C[C@@]2(C)[C@@H](C[C@@H](O)[C@H]3[C@@]4(C)CC[C@@H](O)[C@@H](C)[C@@H]4CC[C@@]32C)/C1=C(\CCC=C(C)C)C(=O)O` [FUSIDIC ACID], the outcome in the series with Staphylococcus aureus [13] and in the series with Staphylococcus aureus [14] was Active. Also, in the series on Staphylococcus aureus [15], the Activity is 1.5 log10CFU/ml.
Turning to `C/C(=N\NC(=N)N)c1ccc(NC(=O)Nc2ccc(C#CC(C)(C)O)cc2)cc1`, the outcome with Staphylococcus aureus [1], in the series with Staphylococcus aureus [2], in the series with Staphylococcus aureus [5], in the series on Staphylococcus aureus [6], with Staphylococcus aureus [7] and in the series on Staphylococcus aureus [8] was Active. Also, the outcome with Staphylococcus aureus [9], in the series with Staphylococcus aureus [10], with Staphylococcus aureus [11] and with Staphylococcus aureus [12] was Active. For the same compound, in the series on Vero, the Activity result is given as “Non-Toxic”. Also, in [16], the viability at 24 h turned out to be 100%.
